Results on 20 compounds are retold here after ChEMBL document CHEMBL1148701, “Design and synthesis of a new class of selective integrin alpha5beta1 antagonists” (J Med Chem, 2007).

Series [1] concerns the target T1, Integrin alpha-5/beta-1 (Homo sapiens, UniProt P05556+P08648). Description: Inhibition of integrin alpha-5-beta-1 receptor by ELISA. Type of series: protein-complex assay. In outline: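 Wells coated overnight at 4°C with fibronectin (0.25 µg/mL) at pH 9.6, then blocked with 3% BSA. Bound integrin was detected with anti-human-Fc-HRP, TMB, A450. IC50 was taken from the curve turning point.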

In series [2] the target is Integrin alpha-V/beta-3 (Homo sapiens, UniProt P05106+P06756). Description: Inhibition of integrin alpha-V-beta-3 receptor by ELISA. Type of series: protein-complex assay. In outline:
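Vitronectin-coated wells (1 µg/mL) were blocked with 3% BSA/PBS-Tween. Soluble αvβ3 (1 µg/mL) was incubated with serially diluted inhibitor for 1 h at RT in Tris/NaCl/MnCl2/BSA buffer. Binding was read with anti-αvβ3 plus anti-mouse-HRP, then TMB, absorbance 450 nm. IC50 was taken at the turning point of the inhibition curve.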

For series [3], the target named is Integrin alpha-IIb/beta-3 (Homo sapiens, UniProt P05106+P08514). In words: Inhibition of integrin alpha-2b-beta-3 receptor by ELISA. The format is protein-complex assay. In outline:
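Solid-phase ELISA. Wells coated with fibrinogen (10 µg/mL) and blocked with 3% BSA in PBS/0.1% Tween 20 for 1 h at RT. Soluble αIIbβ3 (5 µg/mL) was incubated with serially diluted inhibitor in Tris pH 7.6, 150 mM NaCl, 1 mM MnCl2/MgCl2/CaCl2, 1 mg/mL BSA for 1 h at RT. Detection used anti-CD41b then anti-mouse-HRP, TMB, A450. IC50 was taken as the curve turning point.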

Series [4] is filed under the species Homo sapiens. Description: Selectivity for integrin alpha-5-beta-1 over alpha2bbeta3 receptor.
Series [5] is filed under the species Homo sapiens. Description: Selectivity for integrin alpha5beta1 over alphaVbeta3 receptor.
For series [6], the species on record is Homo sapiens. Description: Selectivity for integrin alpha5beta1 over alpha-3-beta-1 receptor.
Series [7] in a line: Inhibition of integrin alpha-3b-beta-1 receptor by ELISA. Further details: species or system Homo sapiens. In outline:
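Solid-phase ELISA. Wells coated with laminin (5 µg/mL) and blocked with 3% BSA/PBS-Tween. Soluble α3β1 (2 µg/mL) was incubated with serially diluted inhibitor in Tris pH 7.6, NaCl, 1 mM MnCl2, BSA, 0.05% Tween 20 for 1 h at RT. Detection used polyclonal anti-α3β1 then anti-rabbit-HRP, TMB/H2SO4, absorbance 450 nm. IC50 was taken as the inflection point.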

The species entered for series [8] is Homo sapiens. Description: Selectivity for integrin alpha-5-beta-1 over alphaVbeta5 receptor.
Series [9] has as its target Integrin alpha-V/beta-5 (Homo sapiens, UniProt P06756+P18084). In words: Inhibition of integrin alpha-V-beta-5 receptor by ELISA. The format is protein-complex assay. An outline of the steps:
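ELISA on vitronectin coating (5 µg/mL). Soluble αvβ5 (1.5 µg/mL) was incubated with serially diluted inhibitor for 1 h at RT in Tris pH 7.6, NaCl, 1 mM each MnCl2/MgCl2/CaCl2, BSA, 0.05% Tween 20. Detection used anti-αvβ5 and anti-mouse-HRP, TMB, A450. IC50 was the inflection point.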

A short description of series [10]: Stability in human microsome at 1 uM after 1 hr. The format is ADME. The settings on record: microsomes, read-out: Stability. In outline:
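Compound at 1 µM was incubated with human microsomes for 1 h, and the percentage remaining was recorded.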

The target of series [11] is T1, Integrin alpha-5/beta-1. In words: Inhibition of integrin alpha-5-beta-1 receptor expressed in HEK293 cells. The format is cell-based. In outline: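 HEK293 cells with endogenous α5β1 were tested for adhesion to fibronectin. IC50 was determined.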

Integrin alpha-IIb/beta-3, sequence (P05106 27-788 limits assumed): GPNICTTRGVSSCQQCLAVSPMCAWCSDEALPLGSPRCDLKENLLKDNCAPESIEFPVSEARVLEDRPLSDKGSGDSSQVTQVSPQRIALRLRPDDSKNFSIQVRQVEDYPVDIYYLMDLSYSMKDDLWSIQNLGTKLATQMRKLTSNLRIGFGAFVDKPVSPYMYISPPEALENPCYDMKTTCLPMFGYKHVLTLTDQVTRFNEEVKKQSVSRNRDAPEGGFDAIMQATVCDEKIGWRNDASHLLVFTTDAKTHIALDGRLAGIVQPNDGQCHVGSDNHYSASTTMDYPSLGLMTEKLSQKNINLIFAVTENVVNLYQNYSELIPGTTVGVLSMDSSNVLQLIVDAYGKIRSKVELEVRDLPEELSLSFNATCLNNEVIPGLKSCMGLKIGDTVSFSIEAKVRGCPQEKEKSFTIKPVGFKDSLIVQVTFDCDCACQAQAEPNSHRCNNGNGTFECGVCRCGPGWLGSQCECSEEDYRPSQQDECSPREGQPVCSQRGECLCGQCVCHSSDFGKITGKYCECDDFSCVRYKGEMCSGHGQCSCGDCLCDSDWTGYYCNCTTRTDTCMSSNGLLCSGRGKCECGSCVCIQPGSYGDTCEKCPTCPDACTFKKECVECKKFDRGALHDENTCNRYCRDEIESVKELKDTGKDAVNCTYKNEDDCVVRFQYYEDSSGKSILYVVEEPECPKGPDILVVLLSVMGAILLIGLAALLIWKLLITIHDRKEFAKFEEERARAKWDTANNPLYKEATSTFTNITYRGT
Integrin alpha-IIb/beta-3, sequence (P08514 32-887 limits assumed): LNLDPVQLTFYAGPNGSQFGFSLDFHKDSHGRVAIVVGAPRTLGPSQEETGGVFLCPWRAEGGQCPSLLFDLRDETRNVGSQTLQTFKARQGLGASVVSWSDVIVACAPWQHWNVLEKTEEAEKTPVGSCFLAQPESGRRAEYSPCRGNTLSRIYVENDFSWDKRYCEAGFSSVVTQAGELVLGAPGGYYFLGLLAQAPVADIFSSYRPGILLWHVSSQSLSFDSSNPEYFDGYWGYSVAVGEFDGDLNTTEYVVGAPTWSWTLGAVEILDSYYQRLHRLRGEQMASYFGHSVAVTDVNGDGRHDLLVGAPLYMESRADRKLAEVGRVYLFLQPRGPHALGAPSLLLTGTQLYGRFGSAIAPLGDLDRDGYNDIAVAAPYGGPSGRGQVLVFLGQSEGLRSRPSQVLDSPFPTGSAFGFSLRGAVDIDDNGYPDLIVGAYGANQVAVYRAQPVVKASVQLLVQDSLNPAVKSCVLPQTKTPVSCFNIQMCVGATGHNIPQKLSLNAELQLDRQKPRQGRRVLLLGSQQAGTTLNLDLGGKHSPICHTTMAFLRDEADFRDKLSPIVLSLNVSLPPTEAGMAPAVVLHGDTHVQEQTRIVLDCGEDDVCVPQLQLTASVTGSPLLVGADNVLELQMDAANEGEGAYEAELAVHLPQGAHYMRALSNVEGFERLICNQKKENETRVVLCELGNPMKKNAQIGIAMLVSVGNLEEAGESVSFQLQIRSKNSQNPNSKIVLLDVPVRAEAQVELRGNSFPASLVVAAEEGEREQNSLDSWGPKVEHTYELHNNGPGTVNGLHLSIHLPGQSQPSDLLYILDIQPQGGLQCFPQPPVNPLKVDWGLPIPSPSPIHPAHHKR
Integrin alpha-IIb/beta-3, sequence (P08514 891-1039 limits assumed): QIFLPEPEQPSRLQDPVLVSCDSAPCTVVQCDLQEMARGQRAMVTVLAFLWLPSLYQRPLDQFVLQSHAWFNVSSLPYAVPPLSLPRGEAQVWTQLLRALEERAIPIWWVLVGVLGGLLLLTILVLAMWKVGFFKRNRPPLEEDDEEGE
Integrin alpha-V/beta-3, sequence (P05106 27-788 limits assumed): as the sequence (P05106 27-788 limits assumed) above
Integrin alpha-V/beta-3, sequence (P06756 31-889 limits assumed): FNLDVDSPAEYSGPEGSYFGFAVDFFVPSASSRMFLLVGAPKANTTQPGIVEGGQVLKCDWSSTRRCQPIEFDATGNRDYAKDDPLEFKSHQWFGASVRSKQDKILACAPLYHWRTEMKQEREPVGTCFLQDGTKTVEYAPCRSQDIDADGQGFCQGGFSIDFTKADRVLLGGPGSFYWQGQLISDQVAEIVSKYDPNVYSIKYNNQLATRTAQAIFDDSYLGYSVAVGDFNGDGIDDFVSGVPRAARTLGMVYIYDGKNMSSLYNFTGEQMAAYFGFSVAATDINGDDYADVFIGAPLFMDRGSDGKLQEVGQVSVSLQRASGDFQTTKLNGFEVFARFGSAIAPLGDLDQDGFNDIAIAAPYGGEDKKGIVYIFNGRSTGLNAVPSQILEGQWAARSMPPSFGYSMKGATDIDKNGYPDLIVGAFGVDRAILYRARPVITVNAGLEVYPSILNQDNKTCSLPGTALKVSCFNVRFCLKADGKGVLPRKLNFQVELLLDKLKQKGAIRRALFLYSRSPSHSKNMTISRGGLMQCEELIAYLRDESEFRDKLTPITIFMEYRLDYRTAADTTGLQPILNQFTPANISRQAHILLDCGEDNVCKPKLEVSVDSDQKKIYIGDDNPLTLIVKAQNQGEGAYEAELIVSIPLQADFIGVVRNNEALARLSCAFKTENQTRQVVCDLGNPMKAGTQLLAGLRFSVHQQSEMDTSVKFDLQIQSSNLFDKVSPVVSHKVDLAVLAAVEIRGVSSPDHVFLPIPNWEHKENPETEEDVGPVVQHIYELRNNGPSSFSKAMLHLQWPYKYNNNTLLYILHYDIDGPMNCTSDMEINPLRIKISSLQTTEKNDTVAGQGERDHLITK
Integrin alpha-V/beta-3, sequence (P06756 891-1048 limits assumed): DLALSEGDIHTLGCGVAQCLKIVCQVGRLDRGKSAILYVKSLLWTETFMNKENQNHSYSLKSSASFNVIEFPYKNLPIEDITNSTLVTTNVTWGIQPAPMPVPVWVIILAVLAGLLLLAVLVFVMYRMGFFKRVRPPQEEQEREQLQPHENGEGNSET
Integrin alpha-V/beta-5, sequence (P06756 31-889 limits assumed): as the sequence (P06756 31-889 limits assumed) above
Integrin alpha-V/beta-5, sequence (P06756 891-1048 limits assumed): as the sequence (P06756 891-1048 limits assumed) above
Integrin alpha-V/beta-5, sequence (P18084 24-799 limits assumed): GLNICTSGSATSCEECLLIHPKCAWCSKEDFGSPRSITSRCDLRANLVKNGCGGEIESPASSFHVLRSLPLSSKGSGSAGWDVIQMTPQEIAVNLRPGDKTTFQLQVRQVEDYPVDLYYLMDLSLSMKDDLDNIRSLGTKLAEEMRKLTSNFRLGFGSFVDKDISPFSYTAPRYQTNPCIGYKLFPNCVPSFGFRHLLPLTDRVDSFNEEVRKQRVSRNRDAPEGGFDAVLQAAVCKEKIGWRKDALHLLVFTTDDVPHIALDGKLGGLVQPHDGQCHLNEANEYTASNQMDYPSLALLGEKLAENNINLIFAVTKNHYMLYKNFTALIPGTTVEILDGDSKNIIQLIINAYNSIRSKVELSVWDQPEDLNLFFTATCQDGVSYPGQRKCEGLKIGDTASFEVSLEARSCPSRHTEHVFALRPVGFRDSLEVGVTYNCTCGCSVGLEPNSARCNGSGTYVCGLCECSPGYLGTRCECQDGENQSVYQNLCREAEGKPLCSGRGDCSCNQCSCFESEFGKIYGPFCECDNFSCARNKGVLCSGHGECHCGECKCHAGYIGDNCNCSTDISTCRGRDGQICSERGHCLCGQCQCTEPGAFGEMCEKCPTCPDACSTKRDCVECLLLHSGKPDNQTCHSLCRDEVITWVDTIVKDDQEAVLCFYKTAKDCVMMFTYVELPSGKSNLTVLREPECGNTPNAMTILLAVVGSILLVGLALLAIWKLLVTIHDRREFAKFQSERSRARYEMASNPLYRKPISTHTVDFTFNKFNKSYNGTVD

Consider `COC(=O)N1C[C@H](OCC(=O)NC[C@H](NS(=O)(=O)c2c(C)cc(C)cc2C)C(=O)O)C[C@H]1CNc1ccccn1`, for which the IC50 in series [1] stood at 0.015 µM; in series [2], 0.009 µM.
`Cc1cc(C)c(C(=O)N[C@@H](CNC(=O)CO[C@@H]2C[C@@H](CNc3ccccn3)N(C(=O)OCc3ccccc3)C2)C(=O)O)c(C)c1`: the IC50 in series [3] is > 50 µM; in [1], 0.0035 µM; in [7], 36 µM; in series [2] it was 30 µM; in [9], 30 µM. Besides, the Selectivity ratio in series [4], in [5], in series [6] and in series [8] was 10000 each time.
In the case of `Cc1cc(C)c(S(=O)(=O)N[C@@H](CNC(=O)CO[C@@H]2C[C@@H](CNc3ccccn3)N(C(=O)OCc3ccccc3)C2)C(=O)O)c(C)c1`, the remaining at 1 h, 1 µM in series [10] was found to be 43%. Besides, the IC50 is > 200 µM in series [7], 0.016 µM in series [2] and 0.33 µM in series [9].
For `Cc1cc(C)c(S(=O)(=O)N[C@@H](CNC(=O)CO[C@@H]2C[C@@H](CNc3cc(Cl)ccn3)N(C(=O)OCc3ccccc3)C2)C(=O)O)c(C)c1`, the IC50 in [1] was found to be 0.445 µM.
Consider `COc1ccnc(NC[C@@H]2C[C@@H](OCC(=O)NC[C@H](NC(=O)c3c(C)cc(C)cc3C)C(=O)O)CN2C(=O)CC(C)(C)C)c1`, for which the IC50 was > 50 µM in [3]; 0.00055 µM in series [1]; 13 µM in [7]; 3.3 µM in [2]; 6.8 µM in [9]; 0.05 µM in [11].
Consider `Cc1cc(C)c(S(=O)(=O)N[C@@H](CNC(=O)CO[C@@H]2C[C@@H](CNc3ccccn3)N(C(=O)CCc3ccccc3)C2)C(=O)O)c(C)c1`, for which the IC50 in series [1] amounted to 0.025 µM; in series [2], 0.038 µM.
On to `O=C(CO[C@@H]1C[C@@H](CNc2ccccn2)N(C(=O)OCc2ccccc2)C1)NC[C@H](NC(=O)c1ccccc1)C(=O)O`, for which the values for the IC50 in series [1] and in series [2] were 0.155 µM and 0.14 µM, respectively.
As to `CC(C)(C)CC(=O)N1C[C@H](OCC(=O)NC[C@H](NC(=O)C2(C)CCCCC2)C(=O)O)C[C@H]1CNc1ccccn1`, the IC50 in [3] is > 50 µM; in series [1], 0.0014 µM; in series [2], 1.6 µM; in [9] it was 2.3 µM.
`Cc1cc(C)c(S(=O)(=O)N[C@@H](CNC(=O)CO[C@H]2CN[C@H](CNc3ccccn3)C2)C(=O)O)c(C)c1`: the IC50 in series [1] was determined as 0.286 µM.
In the case of `Cc1cc(C)c(C(=O)N[C@@H](CNC(=O)CO[C@@H]2C[C@@H](CNc3ccccn3)N(C(=O)CC(C)(C)C)C2)C(=O)O)c(C)c1`, the IC50 in series [3] was > 50 µM; in series [1] it was 0.0016 µM; in series [2] it was 16 µM; in [9] it was > 50 µM.
As for `COc1ccnc(NC[C@@H]2C[C@@H](OCC(=O)NC[C@H](NS(=O)(=O)c3c(C)cc(C)cc3C)C(=O)O)CN2C(=O)OCc2ccccc2)c1`, the IC50 in series [3] was 0.0077 µM; in series [1], 0.0011 µM; in series [2], 0.0024 µM; in [9], 0.019 µM.
For `COc1ccnc(NC[C@@H]2C[C@@H](OCC(=O)NC[C@H](NC(=O)C3(C)CCCCC3)C(=O)O)CN2C(=O)OCc2ccccc2)c1`, the IC50 was > 50 µM in series [3]; 0.0008 µM in series [1]; 30 µM in [7]; 0.69 µM in series [2]; 3.1 µM in [9].
Consider `O=C(CO[C@@H]1C[C@@H](CNc2ccccn2)N(C(=O)OCc2ccccc2)C1)NC[C@H](NS(=O)(=O)c1ccccc1)C(=O)O`, for which the IC50 is 12 µM in series [3], 0.086 µM in [1], 0.0063 µM in series [2] and 0.26 µM in [9].
Consider `Cc1cc(C)c(S(=O)(=O)N[C@@H](CNC(=O)CO[C@@H]2C[C@@H](CNc3cccc(C)n3)N(C(=O)OCc3ccccc3)C2)C(=O)O)c(C)c1`, for which the values for the IC50 in series [1] and in series [2] were 0.231 µM and 0.021 µM, respectively.
In the case of `COc1ccnc(NC[C@@H]2C[C@@H](OCC(=O)NC[C@H](NC(=O)C3(C)CCCCC3)C(=O)O)CN2C(=O)CC(C)(C)C)c1`, the IC50 in series [3] was > 50 µM; in series [1], 0.00055 µM; in series [7], 50 µM; in series [2], 0.98 µM; in [9], 4.3 µM.
With `Cc1cc(C)c(S(=O)(=O)N[C@@H](CNC(=O)CO[C@@H]2C[C@@H](CNc3ccccn3)N(C(=O)CC(C)(C)C)C2)C(=O)O)c(C)c1`, the 50% inhibitory concentration (IC50) stood at 8 µM in series [3], 0.006 µM in series [1], 0.036 µM in series [2] and 0.245 µM in series [9]. Further, the remaining at 1 h, 1 µM in series [10] turned out to be 70%.
Regarding `COc1ccnc(NC[C@@H]2C[C@@H](OCC(=O)NC[C@H](NS(=O)(=O)c3c(C)cc(C)cc3C)C(=O)O)CN2C(=O)CC(C)(C)C)c1`, the IC50 stood at 11 µM in [3], 0.0009 µM in series [1], 0.004 µM in series [2] and 0.029 µM in series [9].
With `COc1ccnc(NC[C@@H]2C[C@@H](OCC(=O)NC[C@H](NC(=O)c3c(C)cc(C)cc3C)C(=O)O)CN2C(=O)OCc2ccccc2)c1`, the IC50 came to 50 µM in series [3]; 0.00054 µM in series [1]; 20 µM in [7]; 3.4 µM in series [2]; 2.7 µM in series [9].
As for `CC1(C(=O)N[C@@H](CNC(=O)CO[C@@H]2C[C@@H](CNc3ccccn3)N(C(=O)OCc3ccccc3)C2)C(=O)O)CCCCC1`, the IC50 in series [3] was > 50 µM; in [1] it was 0.0017 µM; in [2] it was 0.88 µM; in series [9], 0.55 µM.
Turning to `Cc1cc(C)c(S(=O)(=O)N[C@@H](CNC(=O)CO[C@@H]2C[C@@H](CNc3ccccn3)N(CCCc3ccccc3)C2)C(=O)O)c(C)c1`, in [1], the IC50 was determined as 0.67 µM. In other words, the sub-micromolar range.
